Data taken from ChEMBL document CHEMBL1156307 (J Med Chem, 2010).

Columns and labels:
[1] = target: Histone deacetylase 1 (Homo sapiens, UniProt Q13547); assay: Inhibition of FLAG-tagged HDAC1 expressed in HEK293 cells by fluorescent assay; assay type: cell-based
[2] = tested on: HCT-116; assay: Antiproliferative activity against human HCT116 cells by MTS assay; assay type: functional, cell-based
How it was run: (§1)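 Monolayer proliferation assay. Cells were seeded at 5000-10000 per well and exposed to eight serial compound dilutions for 72 h. Viability was read by CellTiter-Glo or MTS per the kit protocol, and IC50 was taken from growth curves. Each determination averaged triplicate concentration-inhibition curves. Values are the mean ± standard deviation of two separate determinations.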

[3] = Antiproliferative activity against human H1299 cells by MTS assay; assay type: functional, cell-based; settings: NCI-H1299; how it was run: as §1
[4] = target: Voltage-gated inwardly rectifying potassium channel KCNH2 (Homo sapiens, UniProt Q12809); assay: Inhibition of human ERG expressed in CHO cells by automated patch clamp electrophysiology assay
Voltage-gated inwardly rectifying potassium channel KCNH2, sequence (Q12809 whole entry): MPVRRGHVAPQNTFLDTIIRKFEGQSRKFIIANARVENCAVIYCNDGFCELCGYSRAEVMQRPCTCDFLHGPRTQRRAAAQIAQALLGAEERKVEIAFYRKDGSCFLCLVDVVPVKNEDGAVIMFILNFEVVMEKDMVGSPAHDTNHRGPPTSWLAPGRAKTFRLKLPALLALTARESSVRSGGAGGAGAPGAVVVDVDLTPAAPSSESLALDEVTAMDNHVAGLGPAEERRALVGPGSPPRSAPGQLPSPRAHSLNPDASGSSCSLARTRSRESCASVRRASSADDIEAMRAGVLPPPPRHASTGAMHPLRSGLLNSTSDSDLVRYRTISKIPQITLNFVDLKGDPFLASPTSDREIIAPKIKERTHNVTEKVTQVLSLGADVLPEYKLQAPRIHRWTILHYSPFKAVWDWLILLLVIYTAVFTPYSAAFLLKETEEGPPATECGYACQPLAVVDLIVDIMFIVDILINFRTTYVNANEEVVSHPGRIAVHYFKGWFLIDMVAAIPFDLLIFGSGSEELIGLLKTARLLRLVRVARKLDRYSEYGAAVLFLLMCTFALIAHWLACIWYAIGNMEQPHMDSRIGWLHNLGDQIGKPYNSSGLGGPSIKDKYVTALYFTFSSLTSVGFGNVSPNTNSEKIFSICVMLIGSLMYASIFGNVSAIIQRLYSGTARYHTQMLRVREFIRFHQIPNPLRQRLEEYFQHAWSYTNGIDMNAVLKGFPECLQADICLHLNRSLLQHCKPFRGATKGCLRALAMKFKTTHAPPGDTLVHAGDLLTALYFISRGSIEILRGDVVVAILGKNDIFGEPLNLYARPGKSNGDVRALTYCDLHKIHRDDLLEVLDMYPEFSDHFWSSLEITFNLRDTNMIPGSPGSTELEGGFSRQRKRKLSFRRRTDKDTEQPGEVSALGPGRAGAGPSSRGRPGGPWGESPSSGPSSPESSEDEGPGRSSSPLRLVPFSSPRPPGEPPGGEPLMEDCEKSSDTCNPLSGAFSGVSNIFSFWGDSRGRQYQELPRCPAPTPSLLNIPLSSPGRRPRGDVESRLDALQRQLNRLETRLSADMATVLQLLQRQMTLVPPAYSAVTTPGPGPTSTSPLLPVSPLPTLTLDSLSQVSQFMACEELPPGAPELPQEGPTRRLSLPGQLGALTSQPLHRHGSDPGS

[5] = Association constant, pKa at pH 2 to 12; assay type: physicochemical
[6] = target: Histone deacetylase 2 (Homo sapiens, UniProt Q92769); assay: Inhibition of HDAC2 expressed in baculovirus system by fluorescent assay
Histone deacetylase 2, sequence (Q92769 whole entry): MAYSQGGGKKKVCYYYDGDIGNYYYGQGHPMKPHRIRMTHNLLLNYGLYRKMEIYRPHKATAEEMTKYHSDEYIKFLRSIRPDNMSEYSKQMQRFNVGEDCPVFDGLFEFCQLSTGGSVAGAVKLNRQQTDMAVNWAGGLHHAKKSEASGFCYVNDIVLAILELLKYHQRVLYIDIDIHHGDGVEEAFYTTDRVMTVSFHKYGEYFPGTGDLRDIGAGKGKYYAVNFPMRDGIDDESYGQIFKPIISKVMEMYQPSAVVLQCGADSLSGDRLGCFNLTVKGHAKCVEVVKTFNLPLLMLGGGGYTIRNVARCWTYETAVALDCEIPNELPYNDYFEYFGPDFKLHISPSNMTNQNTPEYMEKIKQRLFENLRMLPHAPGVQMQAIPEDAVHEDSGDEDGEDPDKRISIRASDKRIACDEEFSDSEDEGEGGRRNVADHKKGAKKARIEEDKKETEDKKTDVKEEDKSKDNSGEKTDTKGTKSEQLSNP

[7] = target: Histone deacetylase 3 (Homo sapiens, UniProt O15379); assay: Inhibition of FLAG-tagged HDAC3 expressed in HEK293 cells by fluorescent assay; assay type: cell-based
Histone deacetylase 3, sequence (O15379 whole entry): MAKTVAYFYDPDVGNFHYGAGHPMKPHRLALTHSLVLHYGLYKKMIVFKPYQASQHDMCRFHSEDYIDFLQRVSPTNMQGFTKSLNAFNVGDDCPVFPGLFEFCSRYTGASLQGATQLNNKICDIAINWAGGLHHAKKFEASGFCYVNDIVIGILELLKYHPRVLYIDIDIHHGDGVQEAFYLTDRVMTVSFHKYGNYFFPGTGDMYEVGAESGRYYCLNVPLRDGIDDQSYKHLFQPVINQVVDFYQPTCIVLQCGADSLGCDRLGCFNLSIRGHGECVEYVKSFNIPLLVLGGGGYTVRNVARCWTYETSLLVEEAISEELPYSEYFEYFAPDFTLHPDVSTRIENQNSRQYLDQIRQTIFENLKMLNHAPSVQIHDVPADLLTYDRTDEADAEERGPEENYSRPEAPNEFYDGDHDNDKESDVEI
How it was run: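 HDAC3 immunopurified from 293 cells stably expressing FLAG-tagged enzyme. Substrate bis-Boc-(Ac)Lys-rhodamine 110; its deacetylation releases a fluorophore, read on a fluorometric plate reader.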

[8] = target: Histone deacetylase 4 (Homo sapiens, UniProt P56524); assay: Inhibition of HDAC4 expressed in baculovirus system by fluorescent assay
Histone deacetylase 4, sequence (P56524 whole entry): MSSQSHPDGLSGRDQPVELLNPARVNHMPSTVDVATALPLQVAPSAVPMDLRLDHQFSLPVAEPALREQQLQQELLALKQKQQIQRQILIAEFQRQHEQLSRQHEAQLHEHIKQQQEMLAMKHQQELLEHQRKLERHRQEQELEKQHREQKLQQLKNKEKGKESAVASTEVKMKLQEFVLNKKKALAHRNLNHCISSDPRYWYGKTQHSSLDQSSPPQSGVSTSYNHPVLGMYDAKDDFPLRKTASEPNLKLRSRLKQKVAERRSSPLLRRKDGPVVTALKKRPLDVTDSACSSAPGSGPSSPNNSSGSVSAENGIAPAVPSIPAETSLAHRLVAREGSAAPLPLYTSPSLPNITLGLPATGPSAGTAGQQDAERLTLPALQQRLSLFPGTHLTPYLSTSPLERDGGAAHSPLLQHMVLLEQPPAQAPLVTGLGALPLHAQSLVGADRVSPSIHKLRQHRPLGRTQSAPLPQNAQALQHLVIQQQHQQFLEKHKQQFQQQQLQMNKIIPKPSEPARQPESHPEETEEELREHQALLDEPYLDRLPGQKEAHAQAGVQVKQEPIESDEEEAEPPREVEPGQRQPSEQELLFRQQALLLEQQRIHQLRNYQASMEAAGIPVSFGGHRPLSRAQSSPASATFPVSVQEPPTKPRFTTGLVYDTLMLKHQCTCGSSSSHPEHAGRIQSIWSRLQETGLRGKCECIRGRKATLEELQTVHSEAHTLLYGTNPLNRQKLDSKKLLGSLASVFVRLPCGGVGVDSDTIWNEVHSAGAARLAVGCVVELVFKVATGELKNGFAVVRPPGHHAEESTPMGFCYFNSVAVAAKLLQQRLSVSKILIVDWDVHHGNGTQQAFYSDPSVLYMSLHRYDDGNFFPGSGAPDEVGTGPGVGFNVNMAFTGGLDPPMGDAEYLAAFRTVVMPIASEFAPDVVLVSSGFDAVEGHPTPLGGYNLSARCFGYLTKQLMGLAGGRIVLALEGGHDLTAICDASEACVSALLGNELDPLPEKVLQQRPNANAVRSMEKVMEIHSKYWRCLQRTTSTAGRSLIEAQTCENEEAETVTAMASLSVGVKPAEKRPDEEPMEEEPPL
How it was run: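 HDAC4 purified from a baculovirus expression system. Substrate bis-Boc-(Ac)Lys-rhodamine 110; its deacetylation generates a fluorophore, read on a fluorometric plate reader.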

[9] = target: T1, Protein deacetylase HDAC6 (Homo sapiens, UniProt Q9UBN7); assay: Inhibition of FLAG-tagged HDAC6 expressed in HEK293 cells by fluorescent assay; assay type: cell-based
T1 sequence (Q9UBN7 whole entry): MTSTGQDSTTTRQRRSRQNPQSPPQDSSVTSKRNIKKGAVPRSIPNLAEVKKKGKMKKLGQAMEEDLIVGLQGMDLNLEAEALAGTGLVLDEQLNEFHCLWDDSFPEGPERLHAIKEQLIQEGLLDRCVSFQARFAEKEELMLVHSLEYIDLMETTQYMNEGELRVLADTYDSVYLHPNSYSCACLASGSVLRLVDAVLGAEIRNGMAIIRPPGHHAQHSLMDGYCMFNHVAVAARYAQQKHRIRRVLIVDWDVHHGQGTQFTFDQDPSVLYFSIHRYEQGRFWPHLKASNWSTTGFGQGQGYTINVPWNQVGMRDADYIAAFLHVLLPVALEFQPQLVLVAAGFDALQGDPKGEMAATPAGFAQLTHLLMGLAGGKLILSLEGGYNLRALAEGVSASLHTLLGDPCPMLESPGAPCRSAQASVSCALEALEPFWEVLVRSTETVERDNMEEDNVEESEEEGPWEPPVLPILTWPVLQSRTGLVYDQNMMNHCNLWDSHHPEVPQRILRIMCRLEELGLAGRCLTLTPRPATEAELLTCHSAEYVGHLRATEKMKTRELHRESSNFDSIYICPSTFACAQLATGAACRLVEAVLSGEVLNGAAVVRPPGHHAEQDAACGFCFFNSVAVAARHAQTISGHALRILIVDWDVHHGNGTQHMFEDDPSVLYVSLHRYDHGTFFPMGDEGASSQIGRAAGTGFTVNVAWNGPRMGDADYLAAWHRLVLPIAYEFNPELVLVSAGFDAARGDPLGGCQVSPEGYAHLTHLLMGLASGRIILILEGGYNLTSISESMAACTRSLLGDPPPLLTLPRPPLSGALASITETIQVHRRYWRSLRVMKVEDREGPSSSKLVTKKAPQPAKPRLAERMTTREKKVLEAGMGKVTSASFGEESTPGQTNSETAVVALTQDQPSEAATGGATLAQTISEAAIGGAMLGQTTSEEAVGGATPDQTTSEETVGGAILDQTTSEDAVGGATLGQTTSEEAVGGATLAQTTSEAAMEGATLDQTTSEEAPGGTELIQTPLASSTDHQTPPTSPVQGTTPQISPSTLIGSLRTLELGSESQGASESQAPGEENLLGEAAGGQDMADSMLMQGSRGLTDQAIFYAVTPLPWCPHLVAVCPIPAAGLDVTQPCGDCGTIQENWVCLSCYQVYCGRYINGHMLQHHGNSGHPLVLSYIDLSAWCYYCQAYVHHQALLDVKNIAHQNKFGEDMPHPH
How it was run: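 HDAC6 immunopurified from 293 cells stably expressing the FLAG-tagged isoform. Deacetylation of the bis-Boc-(Ac)Lys-rhodamine 110 substrate releases a fluorophore, read on a fluorometric plate reader.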

[10] = target: T2, Histone deacetylase 8 (Homo sapiens, UniProt Q9BY41); assay: Inhibition of HDAC8 expressed in baculovirus system by fluorescent assay
T2 sequence (Q9BY41 whole entry): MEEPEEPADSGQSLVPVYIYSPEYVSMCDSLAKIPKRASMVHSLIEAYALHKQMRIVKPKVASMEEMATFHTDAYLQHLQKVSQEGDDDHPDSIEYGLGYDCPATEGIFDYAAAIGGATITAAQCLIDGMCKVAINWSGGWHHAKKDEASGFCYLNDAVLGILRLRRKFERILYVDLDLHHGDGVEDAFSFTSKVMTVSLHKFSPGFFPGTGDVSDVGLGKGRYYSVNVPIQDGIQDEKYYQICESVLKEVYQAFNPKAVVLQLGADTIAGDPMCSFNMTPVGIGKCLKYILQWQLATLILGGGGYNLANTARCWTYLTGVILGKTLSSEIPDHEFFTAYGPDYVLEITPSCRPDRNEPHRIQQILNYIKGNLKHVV

Histone deacetylase 1, sequence (Q13547 whole entry): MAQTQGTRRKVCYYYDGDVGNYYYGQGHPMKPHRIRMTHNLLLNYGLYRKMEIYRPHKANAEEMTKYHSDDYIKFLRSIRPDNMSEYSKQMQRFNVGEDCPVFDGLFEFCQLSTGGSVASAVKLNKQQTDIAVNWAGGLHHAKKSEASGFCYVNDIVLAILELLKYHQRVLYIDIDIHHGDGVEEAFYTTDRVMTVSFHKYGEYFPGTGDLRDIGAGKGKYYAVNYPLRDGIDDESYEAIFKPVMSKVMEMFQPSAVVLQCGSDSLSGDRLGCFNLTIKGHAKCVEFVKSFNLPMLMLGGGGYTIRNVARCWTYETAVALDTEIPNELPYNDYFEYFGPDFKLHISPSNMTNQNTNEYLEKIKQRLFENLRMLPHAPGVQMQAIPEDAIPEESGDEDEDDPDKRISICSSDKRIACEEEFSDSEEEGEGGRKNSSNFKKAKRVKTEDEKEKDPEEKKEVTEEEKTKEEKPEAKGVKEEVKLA

| Structure (SMILES) | IC50 [1] | IC50 [2] | pKa [5] | IC50 [3] | IC50 [4] | IC50 [6] | IC50 [7] | IC50 [8] | IC50 [9] | IC50 [10] |
| --- | --- | --- | --- | --- | --- | --- | --- | --- | --- | --- |
| Cc1[nH]c2ccccc2c1CCN1Cc2ccc(/C=C/C(=O)NO)cc2C1 | 27 nM | 41 nM | – | 232 nM | 4800 nM | – | – | – | – | – |
| Cc1[nH]c2ccccc2c1CC1CCCCN1Cc1ccc(/C=C/C(=O)NO)cc1 (configuration not stated) | 24 nM | 27 nM | – | 153 nM | – | – | – | – | – | – |
| Cc1[nH]c2ccccc2c1CCN1CCCC1c1ccc(/C=C/C(=O)NO)cc1 (configuration not stated) | – | 1 nM | – | 4.3 nM | 19400 nM | – | – | – | – | – |
| Cc1[nH]c2ccccc2c1CCN1CCc2cc(/C=C/C(=O)NO)ccc2C1 | 41 nM | 119 nM | – | 725 nM | – | – | – | – | – | – |
| CC(C)(C)c1[nH]c2ccccc2c1[C@H]1CCCN(Cc2ccc(/C=C/C(=O)NO)cc2F)C1 | – | 0.8 nM | – | 5.4 nM | – | 31 nM | 9 nM | 28 nM | 118 nM | 217 nM |
| O=C(/C=C/c1ccc(CN2CCCC(c3c(-c4ccccc4)[nH]c4ccccc34)C2)c(F)c1)NO (configuration not stated) | 16 nM | 11 nM | 7.4 | 106 nM | – | – | – | – | – | – |
| CC(C)(C)c1[nH]c2ccccc2c1[C@@H]1CCCN(Cc2ccc(/C=C/C(=O)NO)cc2F)C1 | – | 143 nM | – | 443 nM | – | 48 nM | 21 nM | 38 nM | 110 nM | 364 nM |
| Cc1[nH]c2ccccc2c1CCN1CCc2ccc(/C=C/C(=O)NO)cc2C1 | 13 nM | 42 nM | – | 165 nM | 2700 nM | – | – | – | – | – |
| O=C(/C=C/c1ccc(CN(CCO)CCc2c[nH]c3ccccc23)cc1)NO [DACINOSTAT] | – | 13 nM | – | 161 nM | – | – | – | – | – | – |

The next lines start with results.

| IC50 [1] | IC50 [2] | pKa [5] | Structure (SMILES) | IC50 [3] | IC50 [4] | IC50 [6] | IC50 [7] | IC50 [8] | IC50 [9] | IC50 [10] |
| --- | --- | --- | --- | --- | --- | --- | --- | --- | --- | --- |
| 76 nM | 545 nM | – | Cc1[nH]c2ccccc2c1CCN1CCc2ccc(/C=C/C(=O)NO)cc2CC1 | > 1000 nM | 3200 nM | – | – | – | – | – |
| 5 nM | 5.6 nM | 7.8 | Cc1[nH]c2ccccc2c1C1CCCN(Cc2ccc(/C=C/C(=O)NO)cc2)C1 (configuration not stated) | 31 nM | 27600 nM | – | – | – | – | – |
| 2.8 nM | 3.2 nM | – | Cc1[nH]c2ccccc2c1C1CCN(Cc2ccc(/C=C/C(=O)NO)cc2)C1 (configuration not stated) | 14 nM | 13400 nM | – | – | – | – | – |
| 136 nM | 332 nM | – | O=C(/C=C/c1ccc(CN2CCCC(c3c[nH]c4ccccc34)C2)c(F)c1)NO (configuration not stated) | 3520 nM | – | – | – | – | – | – |
| – | 3.8 nM | 7.3 | CC(C)(C)c1[nH]c2ccccc2c1C1CCCN(Cc2ccc(/C=C/C(=O)NO)cc2F)C1 (configuration not stated) | 20 nM | – | – | – | – | – | – |
| – | 5.2 nM | 7.4 | CC(C)(C)c1[nH]c2ccccc2c1C1CCCN(Cc2ccc(/C=C/C(=O)NO)cc2Cl)C1 (configuration not stated) | 60 nM | 9900 nM | – | – | – | – | – |
| 11 nM | 25 nM | 7.3 | O=C(/C=C/c1ccc(CN2CCCC(c3c[nH]c4ccccc34)C2)cc1)NO (configuration not stated) | 141 nM | – | – | – | – | – | – |
| 11 nM | 6.9 nM | 7.7 | O=C(/C=C/c1ccc(CN2CCCC(c3c(-c4ccccc4)[nH]c4ccccc34)C2)cc1)NO (configuration not stated) | 31 nM | – | – | – | – | – | – |
| – | 0.9 nM | 7.8 | CC(C)(C)c1[nH]c2ccccc2c1C1CCCN(Cc2ccc(/C=C/C(=O)NO)cc2)C1 (configuration not stated) | 6.3 nM | 13500 nM | – | – | – | – | – |
